SENP1 inh: inhibitors of human SENP1 SUMO protease catalytic domain. recombinant SENP1 catalytic domain, CyPet-SUMO1-YPet FRET cleavage. inhibition, % at 10 µM. hit rate 0.21% among 360,000. AID 624204;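 active = inhibition at least 30% at 10 µM, raw YFP signal under a set limit, fluorescence ratio 0.5 to 1.5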;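 also: 0% = enzyme with DMSO and 100% = no enzyme wells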
Target sequence (Q9P0U3 419-644 limits assumed): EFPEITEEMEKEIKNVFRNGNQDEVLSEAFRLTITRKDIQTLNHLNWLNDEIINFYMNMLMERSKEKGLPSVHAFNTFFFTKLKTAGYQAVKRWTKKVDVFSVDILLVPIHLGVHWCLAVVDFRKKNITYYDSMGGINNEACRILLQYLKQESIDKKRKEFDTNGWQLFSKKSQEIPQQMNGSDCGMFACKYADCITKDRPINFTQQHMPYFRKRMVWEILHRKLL
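Controls: no-enzyme wells low, DMSO-plus-enzyme wells high control. Test system: human recombinant His6-tagged SENP1 catalytic domain enzyme. Reagent: SFCypet-SUMO1-SFYpet FRET protein substrate, 25 nM final. Doses: one dose per compound, 10 µM, 0.5% DMSO. Detection: FRET, CFP and YFP emission. Timing: 50 min reaction at room temperature.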
SENP6 block: inhibitors of human SENP6 protease; Recombinant SENP6 catalytic domain, aminoluciferin luminescence; inhibition, % at 10 µM; hit rate 1.8% among 330,000;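 active = inhibition above about 50% at the single tested dose, limit read from the data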;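 also: plate controls were DMSO wells with enzyme for no effect and DMSO wells lacking enzyme for full effect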
SENP8 block-1: SENP8 protease inhibition | inhibition, % at 10 µM | AID 2540 | hit rate 1.2% among 330,000 | purified SENP8, Z-RLRGG-aminoluciferin cleavage, luminescence | Q96LD8; in the data active = inhibition above about 50%
SENP8 block-2: SENP8 (human) protease inhibition; Q96LD8; recombinant SENP8, Nedd8 substrate fluorescence; inhibition, % at 20 µM; hit rate 0.64% among 360,000; AID 602440; in the data active = inhibition mostly above about 40%, no sharp cut-off; inactive = mostly below about 27%
SENP7 block: blocks the human protease SENP7. Q9BQF6. recombinant SENP7, Z-RLRGG-aminoluciferin luminescence, 40 min. inhibition, % at 5 µM. hit rate 1.5% among 330,000. AID 434973;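 active = inhibition above about 50% at the single test dose, limit read from the data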;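 also: plate controls were DMSO with enzyme for no effect and no enzyme buffer wells for full effect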
SENP8 conf: confirmation of human SENP8 protease inhibitors. shares compounds with SENP7 block. Recombinant SENP8, Z-RLRGG-aminoluciferin luminescence, 60 min. inhibition, % at 12.5 µM. hit rate 40% among 6,200. AID 488912;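 active = mean inhibition across replicates above about 50%, limit read from the data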
SENP6 conf: confirmation of human SENP6 protease inhibitors. shares compounds with SENP7 block. recombinant SENP6, Z-RLRGG-aminoluciferin luminescence. inhibition, % at 12.5 µM. hit rate 58% among 6,200
SENP7 confirm: confirmation of human SENP7 protease inhibitors | shares compounds with SENP7 block | recombinant SENP7, Z-RLRGG-aminoluciferin luminescence, 40 min | inhibition, % at 12.5 µM | hit rate 69% among 6,200
Casp3 select: selectivity test for SENP inhibitors: human caspase-3 inhibition | shares compounds with SENP7 block | purified caspase-3, Z-DEVD-aminoluciferin luminescence, 60 min | inhibition, % at 12.5 µM | hit rate 60% among 6,200 | AID 488918;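 active = mean inhibition above about 50%, limit read from the data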;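 also: plate controls were enzyme with DMSO for no effect and wells without caspase-3 for full effect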
Target sequence (P42574 28-227 limits assumed): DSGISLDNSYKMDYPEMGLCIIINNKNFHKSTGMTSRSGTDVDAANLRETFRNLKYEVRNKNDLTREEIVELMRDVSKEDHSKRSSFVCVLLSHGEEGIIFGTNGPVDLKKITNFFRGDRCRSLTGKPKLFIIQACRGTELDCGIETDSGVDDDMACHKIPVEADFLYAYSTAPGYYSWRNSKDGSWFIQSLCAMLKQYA
SENP luc ctr: interferes with luciferase luminescence in SENP counter-screen | inhibition, % at 12.5 µM | shares compounds with SENP7 block | AID 488919 | Pre-incubated SENP8/Z-RLRGG-aminoluciferin, luciferase luminescence interference | hit rate 39% among 6,200;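 active = mean inhibition above about 50% when retested at one dose, limit read from the data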;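 also: plate controls were DMSO wells with completed reaction for no effect and substrate without enzyme for full effect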
Starred values were filed as active, the others as inactive. Compounds with a hit are over-represented: about 2.5% of the library has one in this group of screens.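 The calls were made as follows, unless noted: active = mean inhibition above about 50% in the one-dose retest (limit read from the data); inactive = the rest.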

Screening CCCc1cc(=O)oc2cc(OCC(=O)Nc3ccc(S(N)(=O)=O)cc3)ccc12 returned SENP1 inh 0.0, SENP6 block -8.1, SENP8 block-1 -5.2, SENP8 block-2 -147.6 and SENP7 block 7.0.
`COC(=O)c1sc(NC(=S)NNC(=O)c2c(Br)c(C)nn2C)c(C(=O)OC)c1C` gave SENP1 inh -80.2, SENP6 block -10.4, SENP8 block-1 -6.1, SENP8 block-2 -66.4 and SENP7 block -15.6.
For S=C(Nc1ccc(-c2nc3ccccc3[nH]2)cc1)Nc1cccnc1 the results were SENP1 inh -3.7, SENP6 block 64.9*, SENP8 block-1 22.5, SENP8 block-2 -304.5, SENP7 block 40.6, SENP8 conf 16.6, SENP6 conf 9.4, SENP7 confirm 33.5, Casp3 select 45.3 and SENP luc ctr 22.6.
For CCc1ccc(N2C(=O)CN(Cc3cccs3)C2=S)cc1 the results were SENP1 inh 0.7, SENP6 block 9.4, SENP8 block-1 1.7, SENP8 block-2 4.3 and SENP7 block -1.6.
`COc1cccc(NC(=O)c2ccc(NC(=O)C(C)C)cc2)c1` gave SENP1 inh 1.1, SENP6 block 72.8*, SENP8 block-1 54.8*, SENP8 block-2 8.7, SENP7 block 74.6*, SENP8 conf 13.0, SENP6 conf 56.3*, SENP7 confirm 84.7*, Casp3 select 74.5* and SENP luc ctr 0.4.
For O=c1sc2ccccc2c(N2CCOCC2)c1[N+](=O)[O-] the results were SENP1 inh 2.3, SENP6 block 56.7*, SENP8 block-1 22.2, SENP8 block-2 6.4, SENP7 block -1.4, SENP8 conf 15.8, SENP6 conf 6.3, SENP7 confirm 50.5*, Casp3 select 69.8* and SENP luc ctr 55.4*.
Screening COc1ccc(/C=C2\CCc3ccccc3C2=O)cc1O returned SENP1 inh -6.2, SENP6 block 99.2*, SENP8 block-1 94.9*, SENP8 block-2 4.0, SENP7 block 95.0*, SENP8 conf 96.1*, SENP6 conf 99.3*, SENP7 confirm 101.1*, Casp3 select 92.2* and SENP luc ctr 94.7*.
CC(=O)Nc1ccc(/C=C2\CCc3ccccc3C2=O)cc1 was read as SENP1 inh -6.0, SENP6 block 56.1*, SENP8 block-1 34.2, SENP8 block-2 10.2, SENP7 block 43.7, SENP8 conf 40.5, SENP6 conf 46.4, SENP7 confirm 34.5, Casp3 select 20.4 and SENP luc ctr 18.1.
O=C(c1cc(-c2ccc3c(c2)OCO3)on1)N1CCCCC1 was read as SENP1 inh 3.3, SENP6 block 77.9*, SENP8 block-1 65.6*, SENP8 block-2 -10.0, SENP7 block 71.9*, SENP8 conf 34.4, SENP6 conf 74.2*, SENP7 confirm 92.6*, Casp3 select 68.2* and SENP luc ctr 7.5.
CC1=NN(c2ccccc2)C(=O)/C1=C/N(C)C was read as SENP1 inh 2.5, SENP6 block 4.5, SENP8 block-1 -4.4, SENP8 block-2 19.5 and SENP7 block 9.1.
Screening CCNC(=O)C1(C)CCN1CCC(=O)c1ccc(C)cc1 (centres undefined) returned SENP1 inh 2.4 and SENP8 block-2 4.3.
Screening CC(OC(=O)c1cc(-c2cccnc2)nc2ccccc12)C(=O)Nc1ccc2ccccc2c1 (centres undefined) returned SENP1 inh 1.0, SENP6 block 10.7, SENP8 block-1 3.9, SENP8 block-2 9.3 and SENP7 block 1.9.
